Test results reported in ChEMBL document CHEMBL1145123, “Trisubstituted acridine derivatives as potent and selective telomerase inhibitors” (J Med Chem, 2003).

Columns and labels:
[1] = […]; type: functional, cell-based; conditions: Homo sapiens, A-431
[2] = organism: Homo sapiens; assay: Affinity constant for binding to human 22-mer quadruplex; type: functional
[3] = Cytotoxicity against ovarian carcinoma A2780 cell lines; type: functional, cell-based; conditions: Homo sapiens
Procedure, shortened: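 SRB assay. Cells were seeded at 3000–6000 per well and attached overnight. Salts dissolved in water at 500 μM were added in quadruplicate at 0.05, 0.25, 1, 5 and 25 μM final for 96 h. Cells were then fixed with cold 10% TCA and stained with 0.4% SRB. A540 was expressed as % of untreated control, and IC50 was derived.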

[4] = biological target: Telomerase reverse transcriptase (Homo sapiens, UniProt O14746); assay: Inhibitory activity against human telomerase
Procedure, shortened: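 Modified TRAP assay with extract protein (0.04 μg) from exponentially growing A2780 cells. The enzyme was heat-inactivated at 80 °C, then CX primer was added and 31 PCR cycles were run. Products were quantified by gel phosphorimaging or filter scintillation counting. Agents were first screened against Taq polymerase at 1–50 μM.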

[5] = organism: Homo sapiens; assay: (§1) Affinity constant for binding to duplex DNA; type: functional, organism-based
[6] = biological target: Nucleic Acid; assay: as §1; type: functional, Homo sapiens

Sequence of Telomerase reverse transcriptase (O14746 whole entry): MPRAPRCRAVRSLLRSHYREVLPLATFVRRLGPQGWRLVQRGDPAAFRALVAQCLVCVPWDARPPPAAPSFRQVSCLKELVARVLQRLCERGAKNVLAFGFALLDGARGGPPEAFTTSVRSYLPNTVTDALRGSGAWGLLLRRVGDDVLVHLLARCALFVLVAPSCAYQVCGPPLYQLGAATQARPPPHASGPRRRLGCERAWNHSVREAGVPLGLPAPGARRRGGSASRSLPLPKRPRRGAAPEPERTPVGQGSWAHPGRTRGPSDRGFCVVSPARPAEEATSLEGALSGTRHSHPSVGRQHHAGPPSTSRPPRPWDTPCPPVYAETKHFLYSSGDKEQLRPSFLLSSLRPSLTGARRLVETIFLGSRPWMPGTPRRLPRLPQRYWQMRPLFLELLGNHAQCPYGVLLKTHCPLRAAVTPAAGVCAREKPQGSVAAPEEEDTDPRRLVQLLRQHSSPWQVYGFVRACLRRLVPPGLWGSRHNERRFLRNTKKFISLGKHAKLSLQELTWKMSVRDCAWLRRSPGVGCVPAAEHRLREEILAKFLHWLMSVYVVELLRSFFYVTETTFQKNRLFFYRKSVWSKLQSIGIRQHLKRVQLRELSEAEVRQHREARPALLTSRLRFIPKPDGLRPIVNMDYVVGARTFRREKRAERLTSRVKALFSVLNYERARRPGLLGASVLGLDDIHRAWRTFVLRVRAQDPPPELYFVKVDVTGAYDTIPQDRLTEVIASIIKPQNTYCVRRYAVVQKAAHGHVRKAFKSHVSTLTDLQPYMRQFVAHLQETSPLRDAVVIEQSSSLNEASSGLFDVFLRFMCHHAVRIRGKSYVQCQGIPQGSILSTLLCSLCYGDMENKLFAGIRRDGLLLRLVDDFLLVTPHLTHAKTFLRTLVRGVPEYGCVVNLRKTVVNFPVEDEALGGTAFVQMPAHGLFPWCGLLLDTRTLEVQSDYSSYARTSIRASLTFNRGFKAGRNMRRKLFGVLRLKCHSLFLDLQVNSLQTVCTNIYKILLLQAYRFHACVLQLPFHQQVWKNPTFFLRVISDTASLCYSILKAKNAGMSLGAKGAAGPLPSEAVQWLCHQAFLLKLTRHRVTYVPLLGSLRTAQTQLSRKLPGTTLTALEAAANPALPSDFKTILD

| SMILES | Ka [2] | EC50 [4] | Ka [5] | Ka [6] | IC50 [1] | IC50 [3] |
| --- | --- | --- | --- | --- | --- | --- |
| CN(C)c1ccc(Nc2c3ccc(NC(=O)CCN4CCCC4)cc3nc3cc(NC(=O)CCN4CCCC4)ccc23)cc1 | 16000000 M⁻¹ | 0.115 µM | 400000 M⁻¹ |  | 15.8 µM | 10 µM |
| Nc1ccc(Nc2c3ccc(NC(=O)CCN4CCCC4)cc3nc3ccc(NC(=O)CCN4CCCC4)cc23)cc1 |  | 0.08 µM |  |  | > 25 µM | > 25 µM |
| CN(C)CCCNc1c2ccc(NC(=O)CCN3CCCC3)cc2nc2ccc(NC(=O)CCN3CCCC3)cc12 |  | 0.08 µM |  |  | > 25 µM | > 25 µM |
| CN(C)c1ccc(Nc2c3cc(NC(=O)CCN4CCCC4)ccc3nc3ccc(NC(=O)CCN4CCCC4)cc23)cc1 |  | 0.5 µM |  |  | > 25 µM | 19 µM |
| Nc1ccccc1Nc1c2cc(NC(=O)CCN3CCCC3)ccc2nc2ccc(NC(=O)CCN3CCCC3)cc12 |  | 0.17 µM |  |  | > 25 µM | 17.8 µM |
| CC(=O)c1ccc(Nc2c3ccc(NC(=O)CCN4CCCC4)cc3nc3cc(NC(=O)CCN4CCCC4)ccc23)cc1 |  | 0.04 µM |  |  | 2.2 µM | 3.2 µM |
| Nc1ccc(Nc2c3cc(NC(=O)CCN4CCCC4)ccc3nc3ccc(NC(=O)CCN4CCCC4)cc23)cc1 |  | 0.2 µM |  |  | > 25 µM | > 25 µM |
| CN(C)CCNc1c2cc(NC(=O)CCN3CCCC3)ccc2nc2ccc(NC(=O)CCN3CCCC3)cc12 |  | 0.57 µM |  |  | > 25 µM | 11 µM |
| Nc1ccccc1Nc1c2ccc(NC(=O)CCN3CCCC3)cc2nc2ccc(NC(=O)CCN3CCCC3)cc12 |  | 0.11 µM |  |  | > 25 µM | 15.8 µM |
| CN(C)c1cccc(Nc2c3cc(NC(=O)CCN4CCCC4)ccc3nc3ccc(NC(=O)CCN4CCCC4)cc23)c1 |  | 0.6 µM |  |  | 12.6 µM | 3.2 µM |
| Nc1cccc(Nc2c3cc(NC(=O)CCN4CCCC4)ccc3nc3ccc(NC(=O)CCN4CCCC4)cc23)c1 |  | 1.09 µM |  |  | > 25 µM | 6.3 µM |
| CN(C)c1cccc(Nc2c3ccc(NC(=O)CCN4CCCC4)cc3nc3cc(NC(=O)CCN4CCCC4)ccc23)c1 |  | 0.1 µM |  |  | 2 µM | 7.9 µM |
| COc1cccc(Nc2c3cc(NC(=O)CCN4CCCC4)ccc3nc3ccc(NC(=O)CCN4CCCC4)cc23)c1 |  | 2.73 µM |  |  | 10 µM | 2.5 µM |
| CN(C)c1ccc(Nc2c3ccc(NC(=O)CCN4CCCC4)cc3nc3ccc(NC(=O)CCN4CCCC4)cc23)cc1 |  | 0.17 µM |  |  | 10 µM | 7.9 µM |
| COc1ccc(Nc2c3cc(NC(=O)CCN4CCCC4)ccc3nc3ccc(NC(=O)CCN4CCCC4)cc23)cc1 |  | 0.46 µM |  |  | 12.6 µM | 10 µM |
| O=C(CCN1CCCC1)Nc1ccc2c(Nc3ccccc3)c3cc(NC(=O)CCN4CCCC4)ccc3nc2c1 |  | 1.33 µM |  |  | 14 µM | 5.6 µM |
| Nc1cccc(Nc2c3ccc(NC(=O)CCN4CCCC4)cc3nc3ccc(NC(=O)CCN4CCCC4)cc23)c1 |  | 0.21 µM |  |  | > 25 µM | 15.8 µM |
| O=C(CCN1CCCC1)Nc1ccc2nc3ccc(NC(=O)CCN4CCCC4)cc3c(Nc3ccccc3)c2c1 |  | 1.29 µM |  |  | 12.5 µM | 2.6 µM |
| O=C(CCN1CCCC1)Nc1ccc2nc3ccc(NC(=O)CCN4CCCC4)cc3c(Nc3ccccc3O)c2c1 |  | 1.03 µM |  |  | > 25 µM | 10 µM |
| CC(=O)Nc1cccc(Nc2c3ccc(NC(=O)CCN4CCCC4)cc3nc3cc(NC(=O)CCN4CCCC4)ccc23)c1 |  | 0.1 µM |  |  | > 25 µM | > 25 µM |
| O=C(CCN1CCCC1)Nc1ccc2cc3ccc(NC(=O)CCN4CCCC4)cc3nc2c1 | 1300000 M⁻¹ | 5.2 µM |  | 1100000 M⁻¹ |  | 2.6 µM |

Second part, led by results:

| Ka [2] | EC50 [4] | Ka [5] | Ka [6] | SMILES | IC50 [1] | IC50 [3] |
| --- | --- | --- | --- | --- | --- | --- |
|  | 0.02 µM |  |  | Nc1ccccc1Nc1c2ccc(NC(=O)CCN3CCCC3)cc2nc2cc(NC(=O)CCN3CCCC3)ccc12 | 7.1 µM | 11 µM |
|  | 0.1 µM |  |  | CSc1cccc(Nc2c3ccc(NC(=O)CCN4CCCC4)cc3nc3cc(NC(=O)CCN4CCCC4)ccc23)c1 | 1.3 µM | 2.8 µM |
|  | 0.066 µM |  |  | O=C(CCN1CCCC1)Nc1ccc2c(NCc3cccnc3)c3ccc(NC(=O)CCN4CCCC4)cc3nc2c1 | > 25 µM | > 25 µM |
|  | 0.21 µM |  |  | O=C(CCN1CCCC1)Nc1ccc2c(NC3CCCCC3)c3cc(NC(=O)CCN4CCCC4)ccc3nc2c1 | 14 µM | 10 µM |
|  | 0.06 µM |  |  | CN(C)CCCNc1c2ccc(NC(=O)CCN3CCCC3)cc2nc2cc(NC(=O)CCN3CCCC3)ccc12 | > 25 µM | > 25 µM |
|  | 0.27 µM |  |  | CN(C)CCNc1c2ccc(NC(=O)CCN3CCCC3)cc2nc2ccc(NC(=O)CCN3CCCC3)cc12 | > 25 µM | > 25 µM |
|  | 0.018 µM |  |  | CN1CCCC1CCNc1c2ccc(NC(=O)CCN3CCCC3)cc2nc2cc(NC(=O)CCN3CCCC3)ccc12 (stereo unspecified) | 25 µM | > 25 µM |
|  | 0.21 µM |  |  | O=C(CCN1CCCC1)Nc1ccc2c(NC3CCCCCC3)c3ccc(NC(=O)CCN4CCCC4)cc3nc2c1 | 3.2 µM | 3.2 µM |
| 16000000 M⁻¹ | 0.074 µM |  | 500000 M⁻¹ | Nc1ccc(Nc2c3ccc(NC(=O)CCN4CCCC4)cc3nc3cc(NC(=O)CCN4CCCC4)ccc23)cc1 | 25 µM | 25 µM |
|  | 0.06 µM |  |  | Nc1cccc(Nc2c3ccc(NC(=O)CCN4CCCC4)cc3nc3cc(NC(=O)CCN4CCCC4)ccc23)c1 | 12.6 µM | 12.6 µM |
|  | 0.15 µM |  |  | CSc1ccccc1Nc1c2ccc(NC(=O)CCN3CCCC3)cc2nc2cc(NC(=O)CCN3CCCC3)ccc12 | 2.5 µM | 0.1 µM |
| 57000000 M⁻¹ | 0.018 µM |  | 4900000 M⁻¹ | CN(C)CCNc1c2ccc(NC(=O)CCN3CCCC3)cc2nc2cc(NC(=O)CCN3CCCC3)ccc12 | > 25 µM | > 25 µM |
|  | 0.05 µM |  |  | O=C(CCN1CCCC1)Nc1ccc2c(NCCN3CCCCC3)c3ccc(NC(=O)CCN4CCCC4)cc3nc2c1 | 11.2 µM | 12.6 µM |
|  | 0.14 µM |  |  | COCCNc1c2ccc(NC(=O)CCN3CCCC3)cc2nc2cc(NC(=O)CCN3CCCC3)ccc12 | 10 µM | 10 µM |
|  | 0.09 µM |  |  | O=C(CCN1CCCC1)Nc1ccc2c(NC3CCCCC3)c3ccc(NC(=O)CCN4CCCC4)cc3nc2c1 | 2.5 µM | 12.5 µM |
|  | 0.05 µM |  |  | O=C(CCN1CCCC1)Nc1ccc2c(NC3CC3)c3ccc(NC(=O)CCN4CCCC4)cc3nc2c1 | > 25 µM | 19 µM |
|  | 0.07 µM |  |  | O=C(CCN1CCCC1)Nc1ccc2c(Nc3ccc(F)cc3)c3ccc(NC(=O)CCN4CCCC4)cc3nc2c1 | 0.5 µM | 3.2 µM |
